We go through 1 molecule from ChEMBL document CHEMBL3797089, “Morusin Induces TRAIL Sensitization by Regulating EGFR and DR5 in Human Glioblastoma Cells” (J Nat Prod, 2016).

Structures are written as SMILES. pIC50: −log10 of the molar value. Activity calls are given as the source filed them. No cut-off for these calls is given here.

Assay [1] deals with T98G. As to the kind of experiment: Induction of apoptosis in human T98G cells assessed as increase in cleaved caspase 9 levels at 2.5 uM after 24 hrs by Western blot analysis in presence of TRAIL. It counts as functional, cell-based. In a few lines: (§1)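 U87MG and T98G given TRAIL 25 ng/mL plus morusin 2.5 μM together for 24 h; single-agent arms used TRAIL 50 ng/mL or morusin 5 μM. Lysates immunoblotted for cleaved caspase 3, 8, 9 and cleaved PARP, with β-actin as internal control.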
For orientation: In western blotting, separated proteins are transferred to a membrane and probed.

Assay [2] in a line: Reduction of EGFR expression in human U87MG cells at 25 uM after 24 hrs by Western blot analysis. Format: functional, cell-based. Conditions: U-87MG ATCC. The gist of the method:
(§2)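 LN18, U87MG, T98G, U251MG and U373MG glioblastoma cells were exposed to morusin for 24 h. Cells were maintained in DMEM, MEM or RPMI with 10% FBS at 37 °C and 5% CO2. Whole-cell lysates were Western blotted for receptor proteins, with β-actin as internal control.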

Assay [3] can be described thus: Reduction of survivin expression in human U87MG cells after 24 hrs by Western blot analysis. Format: functional, cell-based. Conditions: U-87MG ATCC. In a few lines:
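U87MG (MEM) and U373MG (RPMI) cells were given graded morusin concentrations for 24 h. Whole-cell extracts were immunoblotted for anti-apoptotic proteins, with β-actin as loading control.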

In assay [4] the test system is U-87 MG. Briefly: Induction of apoptosis in human U87MG cells assessed as apoptic cells at 20 uM after 24 hrs by V-FITC/propidium iodide staining based flow cytometric analysis in presence of TRAIL. It counts as functional, cell-based. To be noted: U-87MG ATCC. In a few lines: (§3)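 (2–3) × 10^5 cells/well given TRAIL 50 ng/mL with morusin 20 μM for 24 h. Annexin V-FITC/PI double staining, flow cytometry; annexin V-positive cells counted as apoptotic. Mean ± SD, t-test against mock.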

Assay [5] addresses Epidermal growth factor receptor (Homo sapiens) (UniProt P00533). As to the kind of experiment: Inhibition of EGFR phosphorylation in human U87MG cells measured up to 25 uM after 24 hrs by Western blot analysis. Conditions: U-87MG ATCC. Format: cell-based. The gist of the method:
(§4)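 Cells grown in MEM (U87MG) or RPMI (U373MG) with 10% FBS, 5% CO2, 37 °C. Treated for 24 h with the indicated concentrations of morusin (DMSO stock). Whole-cell lysates immunoblotted for phosphorylated and total proteins, with β-actin as internal control.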

Assay [6] has as its system U373 MG. As to the kind of experiment: Induction of DR5 expression in human U373MG cells after 24 hrs by Western blot analysis. It counts as functional, cell-based. Conditions: U-373MG ATCC. The gist of the method: (§5)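 Cells exposed to a range of morusin concentrations for 24 h. Cell extracts immunoblotted for DR4, DR5, DcR1 and DcR2, with β-actin as internal control and HRP-conjugated secondary antibodies (1:5000).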

For assay [7], the system named is U-87 MG. As to the kind of experiment: Induction of DR5 mRNA expression in human U87MG cells at 25 uM after 24 hrs by RT-qPCR analysis. It counts as functional, cell-based. To be noted: U-87MG ATCC. In a few lines: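 U87MG held at 25 μM morusin for the times indicated. Total RNA extracted; 1 μg reverse transcribed; DR5 mRNA measured by RT-qPCR against GAPDH. Mean ± SD.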
A general note: Real-time PCR tracks product formation cycle by cycle.

The subject of assay [8] is U-87 MG. Briefly: Induction of apoptosis in human U87MG cells assessed as increase in cleaved PARP levels at 2.5 uM after 24 hrs by Western blot analysis in presence of TRAIL. It counts as functional, cell-based. Conditions: U-87MG ATCC. The gist of the method: as §1
The nature of assay [9]: Reduction of XIAP expression in human U87MG cells at 25 uM by Western blot analysis. Format: functional, cell-based. Conditions: U-87MG ATCC, TDE = time-dependent effect. The gist of the method:
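Time course: U87MG and U373MG cells were exposed to 25 μM morusin for the indicated times. Whole-cell extracts were Western blotted, with β-actin as internal control.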

The subject of assay [10] is U-87 MG. Briefly: Induction of DR4 expression in human U87MG cells at 25 uM after 24 hrs by FITC-conjugated flow cytometric analysis. Format: functional, cell-based. To be noted: U-87MG ATCC. In a few lines: (§6)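 Cells given 25 μM morusin for 24 h, then stained on ice for 30 min with 0.5 μg/mL FITC-conjugated anti-DR4, anti-DR5 or isotype IgG in FACS buffer. Surface expression read by flow cytometry.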
(In general: Flow cytometry measures light scatter and fluorescence of single cells or particles in a stream.)

Assay [11] is described as follows: Reduction of EGFR expression in human U373MG cells at 25 uM after 24 hrs by Western blot analysis. To be noted: U-373MG ATCC. Format: functional, cell-based. The gist of the method:
as §2

Assay [12] is described as follows: Reduction of PDGFR expression in human U87MG cells at 25 uM after 24 hrs by Western blot analysis. Format: functional, cell-based. Conditions: U-87MG ATCC. The gist of the method: as §2
Assay [13] has as its system T98G. Briefly: Reduction of PDGFR expression in human T98G cells at 25 uM after 24 hrs by Western blot analysis. Format: functional, cell-based. In a few lines: as §2
Assay [14] can be described thus: Cytotoxicity against human U251MG cells assessed as reduction in cell viability measured up to 20 uM after 24 hrs by MTT assay in presence of TRAIL. Format: functional, U-251. In a few lines:
(§7)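 MTT viability. 3–5 × 10^3 cells/well, treated the next day with TRAIL 100 ng/mL plus increasing morusin concentrations for 24 h. 1 mg/mL MTT for 2 h at 37 °C, lysis overnight, OD 570 nm. Living-cell fractions were used for combination index analysis. Mean ± SD, at least three independent experiments.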

A short description of assay [15]: Cytotoxicity against human U138MG cells assessed as reduction in cell viability after 24 hrs by MTT assay. Format: functional, cell-based. Conditions: U138-MG. The gist of the method: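 Seeded 3–5 × 10^3 cells/well, treated the next day with a range of morusin (DMSO stock) for 24 h, 37 °C, 5% CO2. Then fresh medium with 1 mg/mL MTT for 2 h at 37 °C, lysis buffer overnight at 37 °C, OD 570 nm. Mean ± SD from at least three independent experiments in triplicate.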

Assay [16] can be described thus: Cytotoxicity against human U373MG cells assessed as reduction in cell viability measured up to 20 uM after 24 hrs by MTT assay in presence of TRAIL. Format: functional, U-373MG ATCC. The gist of the method: as §7
In assay [17] the test system is LN-18. As to the kind of experiment: Effect on DR4 expression in human LN18 cells upto 25 uM after 24 hrs by Western blot analysis. Format: functional, cell-based. The gist of the method: as §5
For assay [18], the system named is U-251. Briefly: Induction of DR5 expression in human U251MG cells at 25 uM after 24 hrs by FITC-conjugated flow cytometric analysis. It counts as functional, cell-based. The gist of the method: as §6
Assay [19] in a line: Cytotoxicity against human U87MG cells transfected DR5 siRNA assessed as cell death after 24 hrs by MTT assay in presence of TRAIL. It counts as functional, U-87MG ATCC. In a few lines:
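U87MG cells were transiently transfected with scrambled control or DR5 siRNA by lipofection. At 48 h after transfection they were cotreated with TRAIL at 50 ng/mL and test compound at 20 μM for 24 h. Viability was read by MTT: 1 mg/mL for 2 h at 37 °C, lysis overnight, OD at 570 nm. Data are mean ± SD from ≥3 independent experiments.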

In assay [20] the test system is U373 MG. As to the kind of experiment: Induction of DR4 expression in human U373MG cells at 25 uM after 24 hrs by FITC-conjugated flow cytometric analysis. Conditions: U-373MG ATCC. It counts as functional, cell-based. The gist of the method: as §6
Assay [21] deals with Signal transducer and activator of transcription 3 (Homo sapiens) (UniProt P40763). As to the kind of experiment: Inhibition of STAT3 phosphorylation in human U87MG cells measured up to 25 uM after 24 hrs by Western blot analysis. It counts as cell-based. Conditions: U-87MG ATCC. In a few lines: as §4
Chain of Signal transducer and activator of transcription 3 (Homo sapiens) (P40763 whole entry): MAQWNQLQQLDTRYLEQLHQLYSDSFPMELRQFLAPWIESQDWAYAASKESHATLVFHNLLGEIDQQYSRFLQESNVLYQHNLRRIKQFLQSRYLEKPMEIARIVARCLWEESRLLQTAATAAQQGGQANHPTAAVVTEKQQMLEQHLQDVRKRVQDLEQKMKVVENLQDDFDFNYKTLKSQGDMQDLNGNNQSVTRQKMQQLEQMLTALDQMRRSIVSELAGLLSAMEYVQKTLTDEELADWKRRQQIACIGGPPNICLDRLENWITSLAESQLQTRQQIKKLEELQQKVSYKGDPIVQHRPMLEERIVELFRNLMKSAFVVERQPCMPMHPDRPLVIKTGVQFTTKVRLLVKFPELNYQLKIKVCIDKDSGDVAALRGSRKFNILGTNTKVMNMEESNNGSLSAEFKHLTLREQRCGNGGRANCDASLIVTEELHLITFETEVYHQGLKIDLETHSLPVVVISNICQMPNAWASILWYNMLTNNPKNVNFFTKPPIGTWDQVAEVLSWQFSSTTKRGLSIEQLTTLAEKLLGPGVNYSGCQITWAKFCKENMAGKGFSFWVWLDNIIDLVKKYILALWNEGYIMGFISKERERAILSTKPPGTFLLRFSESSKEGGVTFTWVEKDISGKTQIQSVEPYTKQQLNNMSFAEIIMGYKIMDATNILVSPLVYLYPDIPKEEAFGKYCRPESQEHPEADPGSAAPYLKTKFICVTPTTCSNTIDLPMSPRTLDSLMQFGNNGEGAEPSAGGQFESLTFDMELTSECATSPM
For assay [22], the system named is T98G. Briefly: Induction of apoptosis in human T98G cells assessed as apoptic cells at 20 uM after 24 hrs by V-FITC/propidium iodide staining based flow cytometric analysis in presence of TRAIL. Format: functional, cell-based. In a few lines:
as §3

The subject of assay [23] is T98G. As to the kind of experiment: Induction of apoptosis in human T98G cells assessed as increase in cleaved caspase 8 levels at 2.5 uM after 24 hrs by Western blot analysis in presence of TRAIL. Format: functional, cell-based. In a few lines: as §1
Assay [24] concerns T98G. Briefly: Cytotoxicity against human T98G cells assessed as reduction in cell viability measured up to 20 uM after 24 hrs by MTT assay in presence of TRAIL. It counts as functional. In a few lines: as §7

In general, pIC50 refers to the IC50 on a negative log10 scale, so that one unit is a factor of ten.

Chain of Epidermal growth factor receptor (Homo sapiens) (P00533 whole entry): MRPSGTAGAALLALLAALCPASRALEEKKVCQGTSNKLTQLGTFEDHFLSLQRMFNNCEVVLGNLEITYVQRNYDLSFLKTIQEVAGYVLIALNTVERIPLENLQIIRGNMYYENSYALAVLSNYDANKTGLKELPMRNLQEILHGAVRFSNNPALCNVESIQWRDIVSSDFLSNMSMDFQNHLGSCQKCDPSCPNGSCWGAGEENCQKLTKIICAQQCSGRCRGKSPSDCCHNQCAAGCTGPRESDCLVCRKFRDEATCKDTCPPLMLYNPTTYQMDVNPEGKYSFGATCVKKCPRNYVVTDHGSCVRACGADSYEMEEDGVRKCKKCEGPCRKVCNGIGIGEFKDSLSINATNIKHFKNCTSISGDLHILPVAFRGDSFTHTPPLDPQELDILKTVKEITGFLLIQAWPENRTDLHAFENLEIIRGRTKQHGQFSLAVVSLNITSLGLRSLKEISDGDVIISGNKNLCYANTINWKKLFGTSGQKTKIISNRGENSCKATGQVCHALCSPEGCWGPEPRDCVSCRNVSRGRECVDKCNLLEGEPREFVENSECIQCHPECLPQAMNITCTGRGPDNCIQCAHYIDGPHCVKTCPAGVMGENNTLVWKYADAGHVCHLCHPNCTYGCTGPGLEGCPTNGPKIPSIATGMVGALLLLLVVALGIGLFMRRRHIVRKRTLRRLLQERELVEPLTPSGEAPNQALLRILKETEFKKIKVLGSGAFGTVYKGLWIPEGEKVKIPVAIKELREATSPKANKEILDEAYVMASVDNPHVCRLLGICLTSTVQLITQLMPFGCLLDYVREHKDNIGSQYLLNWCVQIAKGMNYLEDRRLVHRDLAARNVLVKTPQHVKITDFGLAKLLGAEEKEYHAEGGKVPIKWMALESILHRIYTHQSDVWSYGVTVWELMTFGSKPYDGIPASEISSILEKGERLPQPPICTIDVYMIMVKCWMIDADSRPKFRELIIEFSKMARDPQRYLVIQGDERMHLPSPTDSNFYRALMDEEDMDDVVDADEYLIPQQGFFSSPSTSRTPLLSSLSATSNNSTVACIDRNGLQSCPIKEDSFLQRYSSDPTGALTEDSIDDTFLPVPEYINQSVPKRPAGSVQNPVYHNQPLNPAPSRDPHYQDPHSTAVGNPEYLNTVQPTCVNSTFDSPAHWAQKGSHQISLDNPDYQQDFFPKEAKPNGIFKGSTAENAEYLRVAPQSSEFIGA

Consider `CC(C)=CCc1c(-c2ccc(O)cc2O)oc2c3c(cc(O)c2c1=O)OC(C)(C)C=C3` [MORUSIN], for which the outcome in assay [1], in assay [2], in [4], in assay [7], in assay [8] and in [11] was Active. Further, the outcome in [12], in assay [13], in assay [18], in [22] and in assay [23] was Active. The inhibition result in assay [3] is “Dose-dependent effect”; in [9], “tde”. Besides, the inhibition result in [5] and in assay [21] was “Active” throughout. For the same molecule, the results for the Activity result in [6] and in [19] were “Dose-dependent effect” and 10%, respectively. Moreover, the result in [10], in [17] and in assay [20] was inactive. Also, the CI in [14], in assay [16] and in assay [24] was under 0.8 throughout. The pIC50 in [15] is 4.62.
